# According to ChEMBL document CHEMBL1125607, “Novel gonadotropin-releasing hormone antagonists: peptides incorporating modified N omega-cyanoguanidino moieties” (J Med Chem, 1991):
# Calls of active or inactive are those of the source. No cut-off for these calls is given here. Where a SMILES comes first, the peptide text is derived from it. [ ]: non-standard residue; d: D form. The star is where a group is joined. Triazol3yl(1,2,4-5-NH2) = Nc1nc(*)n[nH]1; dPhe(4-Cl) = N[C@H](Cc1ccc(Cl)cc1)C(=O)O; d2Nal = N[C@H](Cc1ccc2ccccc2c1)C(=O)O; Lys(iPr) = CC(C)NCCCC[C@H](N)C(=O)O; d3Pal = N[C@H](Cc1cccnc1)C(=O)O; Nicotinoyl = O=C(c1cccnc1)*
# What was measured:
# Rattus norvegicus [1] = species: Rattus norvegicus; experiment: In vitro histamine release by rat mast cells.; conditions: read-out: ED50 (the source's name)
# [2] = molecular target: T1, Gonadotropin-releasing hormone receptor (Rattus norvegicus, UniProt P30969); experiment: In vitro binding affinity of Gonadotropin-releasing hormone antagonist was measured in rat pituitary cell membranes; parameters: species or system Pituitary gland cell, Membrane
# T1 sequence (P30969 whole entry): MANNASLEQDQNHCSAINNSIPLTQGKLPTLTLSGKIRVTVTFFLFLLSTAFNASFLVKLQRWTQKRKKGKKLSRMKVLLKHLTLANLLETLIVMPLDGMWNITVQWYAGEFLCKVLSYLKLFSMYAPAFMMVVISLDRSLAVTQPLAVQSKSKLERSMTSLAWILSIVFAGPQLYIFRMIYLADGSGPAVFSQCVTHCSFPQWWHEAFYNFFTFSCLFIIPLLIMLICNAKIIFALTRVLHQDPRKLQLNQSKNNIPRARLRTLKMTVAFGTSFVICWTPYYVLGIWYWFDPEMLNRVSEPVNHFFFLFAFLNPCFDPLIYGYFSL
# Procedure, shortened: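 Displacement binding on pituitary cell membranes with [DAla6,NMe-Leu7,Pro9-NHEt]GnRH as standard; analogue KD values calculated from potencies relative to that standard derived from displacement data.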
# Rattus norvegicus [3] = experiment: Potency (2 mg/rat) using anti-ovulatory assay, expressed as rat ovulating/total number of treated rats measured after sc administration; 2/10; assay type: functional, organism-based
# Rattus norvegicus [4] = experiment: Potency (5 mg/rat) using anti-ovulatory assay, expressed as rat ovulating/total number of treated rats measured after sc administration; 14/20; assay type: functional, organism-based
# [5] = molecular target: Gonadotropin-releasing hormone receptor (Rattus norvegicus) (UniProt P30969); experiment: Antagonist potency at GnRH receptor relative to a standard ([Ac-delta3Pro, DFpa2, DTrp3,6]GnRH).
# Rattus norvegicus [6] = experiment: Potency (1 mg/rat) using anti-ovulatory assay, expressed as rat ovulating/total number of treated rats measured after sc administration; 5/5; assay type: functional, organism-based
# Rattus norvegicus [7] = experiment: Potency (2.5 mg/rat) using anti-ovulatory assay, expressed as rat ovulating/total number of treated rats measured after sc administration; 2/8; assay type: functional, organism-based
# Rattus norvegicus [8] = experiment: Potency (2 mg/rat) using anti-ovulatory assay, expressed as rat ovulating/total number of treated rats measured after sc administration; 1/10; assay type: functional, organism-based
# Rattus norvegicus [9] = experiment: Potency (1 mg/rat) using anti-ovulatory assay, expressed as rat ovulating/total number of treated rats measured after sc administration; 1/17; assay type: functional, organism-based
# Rattus norvegicus [10] = experiment: Potency (0.5 mg/rat) using anti-ovulatory assay, expressed as rat ovulating/total number of treated rats measured after sc administration; 8/18; assay type: functional, organism-based
# Rattus norvegicus [11] = experiment: Potency (1 mg/rat) using anti-ovulatory assay, expressed as rat ovulating/total number of treated rats measured after sc administration; 2/8; assay type: functional, organism-based
# Rattus norvegicus [12] = experiment: Potency (0.5 mg/rat) using anti-ovulatory assay, expressed as rat ovulating/total number of treated rats measured after sc administration; 6/6; assay type: functional, organism-based
# Rattus norvegicus [13] = experiment: Potency (1.0 mg/rat) using anti-ovulatory assay, expressed as rat ovulating/total number of treated rats measured after sc administration; 5/5; assay type: functional, organism-based
# Rattus norvegicus [14] = experiment: Potency (2.5 mg/rat) using anti-ovulatory assay, expressed as rat ovulating/total number of treated rats measured after sc administration; 0/7; assay type: functional, organism-based
SMILES,EC50 (Rattus norvegicus [1]),Kd [2],Relative potency [5],other results
CC(C)C[C@H](NC(=O)[C@@H](CCCCNC(=NC#N)NCc1ccccn1)NC(=O)[C@H](CCCCNC(=NC#N)NCc1ccccn1)NC(=O)[C@H](CO)NC(=O)[C@H](Cc1c[nH]c2ccccc12)NC(=O)[C@H](Cc1cnc[nH]1)NC(=O)[C@@H]1CCC(=O)N1)C(=O)N[C@@H](CCCCNC(C)C)C(=O)N1CCC[C@H]1C(=O)N[C@H](C)C(N)=O,,0.27 nM,,
CC(=O)N[C@H](Cc1ccc2ccccc2c1)C(=O)N[C@H](Cc1ccc(F)cc1)C(=O)N[C@H](Cc1c[nH]c2ccccc12)C(=O)N[C@@H](CO)C(=O)N[C@@H](Cc1ccc(O)cc1)C(=O)N[C@H](CCCN=C(N)N)C(=O)N[C@@H](CC(C)C)C(=O)N[C@@H](CCCN=C(N)N)C(=O)N1CCC[C@H]1C(=O)NCC(N)=O (HELM PEPTIDE1{[ac].[O=C([C@@H](Cc1ccc2ccccc2c1)N[*:1])[*:2]].[O=C([C@@H](Cc1ccc(F)cc1)N[*:1])[*:2]].[dW].S.Y.[dR].L.R.P.G.[am]}$$$$V2.0),0.17 µg/mL,,,
CCCC/N=C(\NC#N)NCCCC[C@H](NC(=O)[C@H](CC(C)C)NC(=O)[C@@H](CCCCNC(=O)c1cccnc1)NC(=O)[C@H](CCCCNC(=O)c1cccnc1)NC(=O)[C@H](CO)NC(=O)[C@H](Cc1c[nH]c2ccccc12)NC(=O)[C@H](Cc1c[nH]cn1)NC(=O)[C@@H]1CCC(=O)N1)C(=O)N1CCC[C@H]1C(=O)N[C@H](C)C(N)=O,,0.45 nM,0.3,Activity (Rattus norvegicus [4]): Weak activity
CC(C)C[C@H](NC(=O)[C@@H](Cc1cccnc1)NC(=O)[C@H](Cc1ccc(O)cc1)NC(=O)[C@H](CO)NC(=O)[C@@H](Cc1cccnc1)NC(=O)[C@H](Cc1cnc[nH]1)NC(=O)[C@@H]1CCC(=O)N1)C(=O)N[C@@H](CCCCNC(C)C)C(=O)N1CCC[C@H]1C(=O)N[C@H](C)C(N)=O,,0.08 nM,,
CC(C)C[C@H](NC(=O)[C@@H](CCCCNC(=NC#N)NC1CCCCC1)NC(=O)[C@H](CCCCNC(=NC#N)NC1CCCCC1)NC(=O)[C@H](CO)NC(=O)[C@H](Cc1c[nH]c2ccccc12)NC(=O)[C@H](Cc1cnc[nH]1)NC(=O)[C@@H]1CCC(=O)N1)C(=O)N[C@@H](CCCCNC(C)C)C(=O)N1CCC[C@H]1C(=O)N[C@H](C)C(N)=O,,1.2 nM,,
CCCCCC/N=C(\NC#N)NCCCC[C@H](NC(=O)[C@H](CO)NC(=O)[C@H](Cc1c[nH]c2ccccc12)NC(=O)[C@H](Cc1c[nH]cn1)NC(=O)[C@@H]1CCC(=O)N1)C(=O)N[C@H](CCCCN/C(=N/CCCCCC)NC#N)C(=O)N[C@@H](CC(C)C)C(=O)N[C@@H](CCCCNC(C)C)C(=O)N1CCC[C@H]1C(=O)N[C@H](C)C(N)=O,,3.3 nM,0.14,Activity (Rattus norvegicus [6]): inactive; Activity (Rattus norvegicus [7]): Weak activity
CC(C)C[C@H](NC(=O)[C@@H](CCCC/N=C(/NC#N)NC(C)C)NC(=O)[C@H](CCCC/N=C(/NC#N)NC(C)C)NC(=O)[C@H](CO)NC(=O)[C@H](Cc1c[nH]c2ccccc12)NC(=O)[C@H](Cc1c[nH]cn1)NC(=O)[C@@H]1CCC(=O)N1)C(=O)N[C@@H](CCCCNC(C)C)C(=O)N1CCC[C@H]1C(=O)N[C@H](C)C(N)=O,,0.32 nM,0.3,Activity (Rattus norvegicus [11]): Active; Activity (Rattus norvegicus [12]): inactive
CC(=O)N[C@H](Cc1ccc2ccccc2c1)C(=O)N[C@H](Cc1ccc(Cl)cc1)C(=O)N[C@H](Cc1cccnc1)C(=O)N[C@@H](CO)C(=O)N[C@@H](CCCCNC(=O)c1cccnc1)C(=O)N[C@H](CCCCNC(=O)c1cccnc1)C(=O)N[C@@H](CC(C)C)C(=O)N[C@@H](CCCCNC(C)C)C(=O)N1CCC[C@H]1C(=O)N[C@H](C)C(N)=O (Ac-[d2Nal][dPhe(4-Cl)][d3Pal]SK(Nicotinoyl)[dK](Nicotinoyl)L[Lys(iPr)]P[dA]-NH2),> 300 µg/mL,,,
CCCCNC(=NC#N)NCCCC[C@@H](NC(=O)[C@H](Cc1ccc(O)cc1)NC(=O)[C@H](CO)NC(=O)[C@@H](Cc1cccnc1)NC(=O)[C@H](Cc1cnc[nH]1)NC(=O)[C@@H]1CCC(=O)N1)C(=O)N[C@@H](CC(C)C)C(=O)N[C@@H](CCCNC(=N)N)C(=O)N1CCC[C@H]1C(=O)N[C@H](C)C(N)=O,,1.7 nM,,

# The next lines start with results.
EC50 (Rattus norvegicus [1]),Kd [2],Relative potency [5],SMILES,other results
50 µg/mL,,,CCCC/N=C(\NC#N)NCCCC[C@@H](NC(=O)[C@H](Cc1c[nH]cn1)NC(=O)[C@@H]1CCC(=O)N1)C(=O)N[C@@H](CO)C(=O)N[C@@H](Cc1ccc(O)cc1)C(=O)N[C@H](CCCCN/C(=N/CCCC)NC#N)C(=O)N[C@@H](CC(C)C)C(=O)N[C@@H](CCCCNC(C)C)C(=O)N1CCC[C@H]1C(=O)N[C@H](C)C(N)=O,
,0.24 nM,,C/N=C(\NC#N)NCCCC[C@@H](NC(=O)[C@H](CCCCN/C(=N\C)NC#N)NC(=O)[C@H](CO)NC(=O)[C@H](Cc1c[nH]c2ccccc12)NC(=O)[C@H](Cc1c[nH]cn1)NC(=O)[C@@H]1CCC(=O)N1)C(=O)N[C@@H](CC(C)C)C(=O)N[C@@H](CCCCNC(C)C)C(=O)N1CCC[C@H]1C(=O)N[C@H](C)C(N)=O,Activity (Rattus norvegicus [3]): Active
19 µg/mL,,,CC(C)C[C@H](NC(=O)[C@@H](CCCN=C(N)N)NC(=O)[C@H](Cc1ccc(O)cc1)NC(=O)[C@H](CO)NC(=O)[C@@H](Cc1cccnc1)NC(=O)[C@H](Cc1c[nH]cn1)NC(=O)[C@@H]1CCC(=O)N1)C(=O)N[C@@H](CCCCNc1n[nH]c(N)n1)C(=O)N1CCC[C@H]1C(=O)N[C@H](C)C(N)=O,
,0.27 nM,,CC(C)C[C@H](NC(=O)[C@@H](CCCNC(=N)N)NC(=O)[C@H](Cc1ccc(O)cc1)NC(=O)[C@H](CO)NC(=O)[C@@H](CCCCNc1nnc(N)[nH]1)NC(=O)[C@H](Cc1cnc[nH]1)NC(=O)[C@@H]1CCC(=O)N1)C(=O)N[C@@H](CCCCNC(C)C)C(=O)N1CCC[C@H]1C(=O)N[C@H](C)C(N)=O,
158 µg/mL,0.21 nM,0.2,CC(C)C[C@H](NC(=O)[C@@H](CCCNc1n[nH]c(N)n1)NC(=O)[C@H](CCCNc1n[nH]c(N)n1)NC(=O)[C@H](CO)NC(=O)[C@H](Cc1c[nH]c2ccccc12)NC(=O)[C@H](Cc1c[nH]cn1)NC(=O)[C@@H]1CCC(=O)N1)C(=O)N[C@@H](CCCCNC(C)C)C(=O)N1CCC[C@H]1C(=O)N[C@H](C)C(N)=O,Activity (Rattus norvegicus [8]): Active
50 µg/mL,,1.3,CC(C)C[C@H](NC(=O)[C@@H](Cc1ccc(Nc2n[nH]c(N)n2)cc1)NC(=O)[C@H](Cc1ccc(Nc2n[nH]c(N)n2)cc1)NC(=O)[C@H](CO)NC(=O)[C@H](Cc1c[nH]c2ccccc12)NC(=O)[C@H](Cc1c[nH]cn1)NC(=O)[C@@H]1CCC(=O)N1)C(=O)N[C@@H](CCCCNC(C)C)C(=O)N1CCC[C@H]1C(=O)N[C@H](C)C(N)=O,Activity (Rattus norvegicus [9]): Active; Activity (Rattus norvegicus [10]): Weak activity
,0.48 nM,,"CC(=O)N[C@H](Cc1ccc2ccccc2c1)C(=O)N[C@H](Cc1ccc(Cl)cc1)C(=O)N[C@H](Cc1cccnc1)C(=O)N[C@@H](CO)C(=O)N[C@@H](CCCCNc1n[nH]c(N)n1)C(=O)N[C@H](CCCCNc1n[nH]c(N)n1)C(=O)N[C@@H](CC(C)C)C(=O)N[C@@H](CCCCNC(C)C)C(=O)N1CCC[C@H]1C(=O)N[C@H](C)C(N)=O (Ac-[d2Nal][dPhe(4-Cl)][d3Pal]SK(Triazol3yl(1,2,4-5-NH2))[dK](Triazol3yl(1,2,4-5-NH2))L[Lys(iPr)]P[dA]-NH2)",
> 150 µg/mL,,,CC(C)C[C@H](NC(=O)[C@@H](CCCCNc1n[nH]c(N)n1)NC(=O)[C@H](Cc1ccc(O)cc1)NC(=O)[C@H](CO)NC(=O)[C@@H](CCCCNc1n[nH]c(N)n1)NC(=O)[C@H](Cc1c[nH]cn1)NC(=O)[C@@H]1CCC(=O)N1)C(=O)N[C@@H](CCCCNC(C)C)C(=O)N1CCC[C@H]1C(=O)N[C@H](C)C(N)=O,
,,1.6,CCCC/N=C(\NC#N)NCCC[C@@H](NC(=O)[C@H](Cc1c[nH]cn1)NC(=O)[C@@H]1CCC(=O)N1)C(=O)N[C@@H](CO)C(=O)N[C@@H](Cc1ccc(O)cc1)C(=O)N[C@H](Cc1cccnc1)C(=O)N[C@@H](CC(C)C)C(=O)N[C@@H](CCCCNC(C)C)C(=O)N1CCC[C@H]1C(=O)N[C@H](C)C(N)=O,Activity (Rattus norvegicus [13]): inactive; Activity (Rattus norvegicus [14]): Active
,,0.23,CC(C)C[C@H](NC(=O)[C@@H](CCCCNc1n[nH]c(N)n1)NC(=O)[C@H](CCCCNc1n[nH]c(N)n1)NC(=O)[C@H](CO)NC(=O)[C@H](Cc1c[nH]c2ccccc12)NC(=O)[C@H](Cc1c[nH]cn1)NC(=O)[C@@H]1CCC(=O)N1)C(=O)N[C@@H](CCCCNC(C)C)C(=O)N1CCC[C@H]1C(=O)N[C@H](C)C(N)=O,Activity (Rattus norvegicus [8]): Active
